Columns and labels:
[1] = Antiproliferative activity against human MCF10A cells after 48 hrs by Sulforhodamine B assay; format: cell-based; settings: MCF-10A
[2] = Antiproliferative activity against mouse McCoy cells after 48 hrs by Sulforhodamine B assay; format: cell-based
EL4 = assay: Antiproliferative activity against mouse EL4 cells after 48 hrs by Sulforhodamine B assay; format: functional, cell-based; settings: EL4, 48 h
Outline: (§1)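 Cancer lines from the National Cancer Institute (murine leukemic EL4, human breast MCF7, human prostate PC3), in a standard high-flux screening format. Cells incubated with compound at several concentrations, 37 °C for 48 h. Trichloroacetic acid fixation, sulforhodamine B staining, absorbance read at 490 nm. IC50 reported as mean SD of three experiments.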

[3] = Antiproliferative activity against human PC3 cells after 48 hrs by Sulforhodamine B assay; format: functional, cell-based; settings: PC-3, 48 h; outline: as §1
MCF7 = assay: Antiproliferative activity against human MCF7 cells after 48 hrs by Sulforhodamine B assay; format: functional, cell-based; settings: MCF7, 48 h; outline: as §1
[4] = Antiproliferative activity against mouse NIH/3T3 cells after 48 hrs by Sulforhodamine B assay; format: cell-based; settings: NIH3T3, 48 h

SMILES	IC50 (MCF7) [µM]	IC50 [1] [µM]	IC50 [2] [µM]	IC50 (EL4) [µM]	IC50 [3] [µM]	IC50 [4] [µM]
C[C@@]12CCCC[C@H]1CC[C@@H]1OC(=O)[C@H](Cc3c[nH]c4ccccc34)N=C12	77	> 1500	> 1500	71	83	> 1500
CC1(C)[C@H]2CC[C@]1(C)[C@H]1OC(=O)[C@H](Cc3ccccc3)N=C21					160	
CC(C)(C)OC(=O)n1cnc(C[C@H]2N=C3C[C@H]4C[C@H](C4(C)C)[C@@]3(C)OC2=O)c1	142	> 1300	> 1300	139	147	> 1300
C[C@@]12CCCC[C@H]1CC[C@@H]1OC(=O)CN=C12	11	> 2000	> 2000	7.7	13	> 2000
C[C@H]1N=C2[C@H](CC[C@@H]3CCCC[C@@]23C)OC1=O	57	> 2000	> 2000	53	57	> 2000
O=C1O[C@H]2CCc3ccccc3C2=N[C@H]1Cc1ccccc1	41	> 1000	> 1000	39	45	> 1000
O=C1O[C@H]2CCc3ccccc3C2=N[C@H]1Cc1c[nH]c2ccccc12	39	> 1000	> 1000	36	39	> 1000
C[C@@]12CCCC[C@H]1CC[C@@H]1OC(=O)[C@H](Cc3ccccc3)N=C12	53	> 1700	> 1700	50	51	> 1700
C[C@@]12CCCC[C@H]1CC=C(O)C2=O	119	> 2000	> 2000	114	119	> 2000
C[C@@]12CCCC[C@H]1CC[C@@H]1OC(=O)[C@@H](Cc3ccccc3)N=C12	12	> 1200	> 1200	12	12	> 1200
O=C1O[C@@H]2CCc3ccccc3C2=N[C@H]1Cc1ccccc1	27	> 1000	> 1000	24	30	> 1000
O=C1O[C@@H]2CCc3ccccc3C2=N[C@H]1Cc1c[nH]c2ccccc12	25	> 1000	> 1000	22	26	> 1000

Continued, in another order:

IC50 (MCF7) [µM]	SMILES	IC50 [1] [µM]	IC50 [2] [µM]	IC50 (EL4) [µM]	IC50 [3] [µM]	IC50 [4] [µM]
40	CC(C)(C)OC(=O)CC[C@@H]1N=C2C[C@@H]3C[C@@H](C3(C)C)[C@]2(C)OC1=O	> 1000	> 1000	36	42	> 1000
162	CC1(C)N=C2C[C@H]3C[C@H](C3(C)C)[C@@]2(C)OC1=O	> 2000	> 2000	149	166	> 2000
17	CC(C)(C)OC(=O)NCCCC[C@@H]1N=C2C[C@@H]3C[C@@H](C3(C)C)[C@]2(C)OC1=O	> 800	> 800	15	18	> 800
6.3	CC(C)(C)OC(=O)NCCC[C@@H]1N=C2C[C@@H]3C[C@@H](C3(C)C)[C@]2(C)OC1=O	> 1200	> 1200	4.1	6.6	> 1200
38	C[C@H]1N=C2C[C@H]3C[C@H](C3(C)C)[C@@]2(C)OC1=O	> 1800	> 1800	27	42	> 1800
38	CC1(C)[C@@H]2CC3=N[C@@H](CCC(=O)O)C(=O)O[C@@]3(C)[C@H]1C2	> 1200	> 1200	36	42	> 1200
56	CC(C)(C)OC(=O)NCCC[C@H]1N=C2C[C@H]3C[C@H](C3(C)C)[C@@]2(C)OC1=O	> 1500	> 1500	48	60	> 1500
34	CC1(C)[C@H]2CC3=N[C@H](CCC(=O)O)C(=O)O[C@]3(C)[C@@H]1C2	> 1200	> 1200	30	38	> 1200
15.3	CC(C)(C)OC(=O)NCCCC[C@H]1N=C2C[C@H]3C[C@H](C3(C)C)[C@@]2(C)OC1=O	> 1300	> 1300	14.5	15.9	> 1300
22	CC1(C)[C@@H]2CC3=NCC(=O)O[C@@]3(C)[C@H]1C2	> 900	> 900	19	43	> 900
154	C[C@@H]1N=C2C[C@@H]3C[C@@H](C3(C)C)[C@]2(C)OC1=O	> 2000	> 2000	145	149	> 2000
> 300	CC1(C)[C@H]2CC3=NCC(=O)O[C@]3(C)[C@@H]1C2	> 2000	> 2000	> 300	> 300	> 2000
> 300	CC1(C)[C@@H]2CC3=N[C@@H](Cc4ccccc4)C(=O)O[C@@]3(C)[C@H]1C2	> 1000	> 1000	> 300	> 300	> 1000
8.4	CC1(C)[C@H]2CC3=N[C@H](Cc4ccccc4)C(=O)O[C@]3(C)[C@@H]1C2	> 1500	> 1500	7.7	9.4	> 1500
135	CC1(C)[C@H]2CC[C@]1(C)[C@H]1OC(=O)CN=C21	> 900	> 900	82	145	> 900
54	CC(C)(C)OC(=O)CC[C@H]1N=C2C[C@H]3C[C@H](C3(C)C)[C@@]2(C)OC1=O	> 1200	> 1200	51	55	> 1200

Reference: ChEMBL document CHEMBL3808376, “Iminolactones as tools for inversion of the absolute configuration of α-amino acids and as inhibitors of cancer cell proliferation” (Eur J Med Chem, 2016)
